Bioassay records deposited in PubChem BioAssay by The Scripps Research Institute Molecular Screening Center.
GalR3 antagonist = GalR3 antagonists in HEK293 cells, primary screen, cell-based, fluorescence readout. AID 651719, 2012. inhibition, % at 3 µM. Galanin receptor type 3 (Homo sapiens), O60755. HEK293 GalR3-CNG cAMP membrane potential fluorescence; galR3 body fused to GalR1 C-terminus. hit rate 0.44% among 360,000;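 active = inhibition above the screen-wide average plus 3 SD, cut at about 13% in these data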;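 note: forskolin and galanin both at EC90 stimulate the cells; cAMP rise reported by CNG channel membrane potential dye signal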
Target sequence (O60755 1-299 limits assumed): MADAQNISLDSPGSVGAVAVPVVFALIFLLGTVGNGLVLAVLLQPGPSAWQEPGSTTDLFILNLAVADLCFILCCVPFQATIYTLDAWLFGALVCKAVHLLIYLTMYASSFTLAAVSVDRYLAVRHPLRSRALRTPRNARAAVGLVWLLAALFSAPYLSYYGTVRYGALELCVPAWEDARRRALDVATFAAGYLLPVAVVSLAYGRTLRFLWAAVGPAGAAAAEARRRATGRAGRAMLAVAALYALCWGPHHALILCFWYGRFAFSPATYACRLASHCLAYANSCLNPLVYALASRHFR
ARFGAP1 inh = inhibitors of rat ARFGAP1 GAP activity, primary screen, biochemical, fluorescence polarization, GDP tracer; inhibition, % at 16.5 µM; ADP-ribosylation factor GTPase-activating protein 1 (Rattus norvegicus), Q62848; Arfgap1-stimulated ARF1 GTP hydrolysis, GDP FP detection; hit rate 0.26% among 360,000; AID 651572, 2012;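 active = inhibition above a per-plate limit, mean inhibition of low control wells plus 3 SD, cut at about 25% in these data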
Target sequence (Q62848 1-136 limits assumed): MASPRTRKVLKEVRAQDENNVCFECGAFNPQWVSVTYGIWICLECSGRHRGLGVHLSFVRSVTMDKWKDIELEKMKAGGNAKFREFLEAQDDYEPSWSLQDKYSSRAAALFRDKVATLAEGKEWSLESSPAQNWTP
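Repeats: one replicate per compound; assay system: rat Arfgap1 catalytic domain, aa 1-136; times: enzyme reaction 120 min at 25 °C after 20 min preincubation; detection: FP of antibody-bound GDP Alexa 633 tracer, ex 620/em 688 nm; benchmarks: high control wells lacking Arfgap1, low control full reaction with DMSO; reagent: human ARF1(Δ1-17)-GTP substrate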
Rin1 Abl inh = inhibitors of Rin1-Abl protein binding, primary screen, biochemical, TR-FRET | AID 588664, 2011 | hit rate 0.4% among 360,000 | Tyrosine-protein kinase ABL1 (Homo sapiens) + Ras and Rab interactor 1 (Homo sapiens), … | inhibition, % at 7.35 µM; in the data active = inhibition above about 5%, passing the limit was not always enough
ASAP1 inh = inhibitors of human ASAP1 ArfGAP activity, primary screen, biochemical, fluorescence polarization. Arf-GAP with SH3 domain, ANK repeat and PH domain-containing protein 1 (Homo sapiens), …. AID 624377, 2012. inhibition, % at 16.5 µM. hit rate 0.19% among 360,000. ASAP1-stimulated ARF1 GTP hydrolysis, GDP FP detection; in the data active = inhibition above about 25%
GalR3 antag conf = GalR3 antagonist hit confirmation, cell-based, fluorescence, triplicate | shares compounds with GalR3 antagonist | HEK293 GalR3 CNG cAMP biosensor, membrane potential fluorescence; galR3 fused to GalR1 carboxy tail; challenged with forskolin and galanin at EC90 | inhibition, % at 3 µM | hit rate 59% among 1,600 | AID 652245, 2013;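 active = inhibition above the primary screen's cutoff, the mean inhibition of all screened compounds plus 3 SD, cut at about 13% in these data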
CNG parental = nonspecific cAMP agonists in parental HEK-CNG cells, counter-screen for GalR3 antagonist project, cell-based, fluorescence, high throughput. HEK293-CNG parental cells, cAMP membrane potential fluorescence; normalised: DMSO wells 0%, forskolin wells 100%. hit rate 10% among 1,600. activation, % at 3 µM. shares compounds with GalR3 antagonist. AID 652268, 2013; in the data active = activation above about 1.3%
Large screens that a line does not name were inactive (follow-up assays come after a bar, where shown). A selection: hits, their analogues and other compounds. The true share with any hit is near 1.2%.

C=C1CC(COc2ccc3c(C)c(Cl)c(=O)oc3c2)(c2ccccc2)OC1=O (stereo not given)	GalR3 antagonist 37 | GalR3 antag conf 18 | CNG parental 2.9
COc1cccc(CN2CCC2(C)C(=O)Nc2cccc(Oc3ccccc3)c2)c1F (stereo not given)	none
COCCCn1c(SCC(=O)Nc2ccc(C)cc2)nc2ccccc2c1=O	none
CC(=O)Nc1ccc(-c2csc(NC(=O)C3CC(=O)N(c4ccc5c(c4)OCCO5)C3)n2)cc1 (stereo not given)	GalR3 antagonist 14 | GalR3 antag conf inactive | CNG parental inactive
CCOC(=O)C1=C(C(=O)OCC)C2N(Cc3ccccc3)c3ccccc3[C@@]23C[C@@H](C(=O)OC)N(S(=O)(=O)c2ccc(C(F)(F)F)cc2)C3=N1 (stereo not given in full)	none (no result: Rin1 Abl inh)
COCCCn1c(-c2ccc(OC)cc2)nc2c1c(=O)[nH]c(=O)n2Cc1ccccc1	GalR3 antagonist 14 | GalR3 antag conf inactive | CNG parental inactive
Cc1cc(C(=O)COC(=O)c2ccc3c(c2)NC(=O)CS3)c(C)n1CC1CCCO1 (stereo not given)	GalR3 antagonist 23 | GalR3 antag conf 18 | CNG parental inactive
NC(Cc1ccc(C(F)(F)F)cc1)c1csc(Nc2ccc(C(=O)NCCCO)cn2)n1 (stereo not given)	none
COc1ccc(NC(=O)N2CCN(c3nc(-c4cccc(OC)c4)cs3)CC2)cc1	none
Cn1c(CNc2nc3ccccc3n2C)nc2ccccc21	GalR3 antagonist 15 | GalR3 antag conf inactive | CNG parental inactive
O=C(CCCC(=O)N/N=C\c1ccccn1)N/N=C\c1ccccn1	none
COc1ccc(-n2c(Cc3cccn3C)nnc2SCC(=O)Nc2cccc(Cl)c2)cc1	none
COc1ccc(CNC(=O)Cc2nn(C)c(=O)c3ccccc23)cc1	GalR3 antagonist 34 | GalR3 antag conf 29 | CNG parental inactive
CCCOC(=O)c1ccc(OCC(O)Cn2c(C)nc3ccccc32)cc1 (stereo not given)	GalR3 antagonist 105 | GalR3 antag conf 123 | CNG parental inactive
CCN(CC)CCSc1nc(O)c(C(C)C)c(=O)[nH]1	none
O=C(Cc1cn(Cc2ccccc2)c2ccccc12)Nc1ccc(Nc2cccnc2)c(Br)c1	none (no result: Rin1 Abl inh)
FC(F)(F)c1ccc(C2[C@H]3CN(Cc4cccnc4)[C@H](c4ccccc4)C34CC2(c2cccnc2)C4)cc1 (stereo not given in full)	none
CN(Cc1ccccc1)C(=O)CSc1cc(=O)n(C)c2ccccc12	none
CCCC(=O)Nc1nnc(-c2ccc3c(c2)OCCO3)o1	GalR3 antagonist 14 | GalR3 antag conf inactive | CNG parental inactive
Cc1ccc(-c2nc(C(=O)NCCCN3CCOCC3)cc3c2[nH]c2ccccc23)cc1	none
COc1ccc(S(=O)(=O)N2CCCC2CNC(=O)C(=O)NCc2ccc3c(c2)OCO3)cc1 (stereo not given)	none
CSc1ccc(CN2CCN(Cc3ccc([N+](=O)[O-])cc3)CC2)cc1	GalR3 antagonist 84 | GalR3 antag conf 104 | CNG parental inactive
Clc1cccc(Cl)c1CNCCCSc1ncccn1	none
O=C1C(=Cc2ccco2)CCCC1=Cc1ccco1	none
O=C(N/N=C/c1ccccc1)C(=O)N/N=C/c1ccccc1	none
COC(=O)COc1ccc(-c2ccccc2)cc1C=O	GalR3 antagonist 17 | GalR3 antag conf inactive | CNG parental inactive
O=C(NC(Nc1nc2ccc([N+](=O)[O-])cc2s1)(C(F)(F)F)C(F)(F)F)c1cccnc1	GalR3 antagonist 52 | GalR3 antag conf 85 | CNG parental inactive
